Measurements gathered from unrelated publications.
JAK3: Tyrosine-protein kinase JAK3 (JAK3, Homo sapiens, UniProt P52333)
JAK3 JH1: Tyrosine-protein kinase JAK3, JH1 (JAK3, Homo sapiens, UniProt P52333)

| Structure (SMILES) | target | observed | mode | technique | concentration | endpoint | value |
| --- | --- | --- | --- | --- | --- | --- | --- |
| C#Cc1n[nH]c2c(-c3cn(C(C)c4ccccn4)c(=O)[nH]c3=O)cc(F)cc12 (stereo not shown) | JAK3 | enzyme activity | inhibitor | – | 1 µM | inhibition | -4.9% |
| Cn1cc(-c2cc(F)cc(N3CCn4c(cc5c4CCCC5)C3=O)c2CO)cc(Nc2ccc(N3CCN(C4COC4)CC3)cn2)c1=O | JAK3 | enzyme activity | inhibitor | – | 0.1 µM | inhibition | 2% |
| Nc1ncc(-c2nc(N3CCOCC3)nc(N3CCOCC3)n2)c(C(F)F)n1 | JAK3 JH1 | binding | – | competition with immobilised ligand | 10 µM | remaining binding | 46% |
| CC(C)(C)c1cc(C=C(C#N)C#N)cc(Br)c1O | JAK3 | enzyme activity | inhibitor | – | 0.5 µM | remaining activity | 110% |
| C#Cc1n[nH]c2c(-c3cn([C@@H](C)c4ccccc4)c(=O)[nH]c3=O)cc(F)cc12 | JAK3 | enzyme activity | inhibitor | – | 0.1 µM | inhibition | -12.1% |
| Cn1cncc1[C@@](O)(COc1ccc(C#N)cc1-c1ccc(OC(F)(F)F)cc1)c1ccc(C#N)cc1 | JAK3 JH1 | cell-free assay | – | competition with immobilised ligand | 1 µM | remaining binding | 100% |
| Cn1cc(-c2cccc(N3CCc4c(sc5c4CC(C)(C)C5)C3=O)c2CO)cc(Nc2ccncn2)c1=O | JAK3 | enzyme activity | inhibitor | – | 1 µM | inhibition | -4% |
| O=c1[nH]c2ccccc2n1C1CCN(Cc2ccc(-c3[nH]c4cc5ncnc5cc4nc3-c3ccccc3)cc2)CC1 | JAK3 | cell-free assay | – | – | 0.5 µM | remaining signal | 100% |
| COc1ncccc1-c1cnn2ccc(N3CCN(C(=O)OC(C)C)CC3)nc12 | JAK3 | binding | – | competition with immobilised ligand | 1 µM | remaining binding | 71% |
| Cc1nn(C)cc1-c1nc2c(N3CCN(Cc4ccc(Cl)cc4)CC3)c(Cl)cnc2[nH]1 | JAK3 JH1 | binding | – | competition with immobilised ligand | 1 µM | remaining binding | 0.85% |
